# From ChEMBL document CHEMBL4368880, “Synthesis and biological evaluation of 3-(1,3,4-oxadiazol-2-yl)-1,8-naphthyridin-4(1H)-ones as cisplatin sensitizers” (Medchemcomm, 2018)
# Activity calls are given as the source filed them. The calls are words filed in the database; no cut-off is given here.
# Experiments:
# [1] = molecular target: Serine/threonine-protein kinase ATR (Homo sapiens) (UniProt Q13535); experiment: Inhibition of ATR in human HCT116 cells assessed as reduction in cisplatin-induced CHK1 expression preincubated for 24 hrs followed by cisplatin addition and measured after 48 hrs by Western blot analysis; type: cell-based
# Sequence of Serine/threonine-protein kinase ATR (Homo sapiens) (Q13535 whole entry, looked up): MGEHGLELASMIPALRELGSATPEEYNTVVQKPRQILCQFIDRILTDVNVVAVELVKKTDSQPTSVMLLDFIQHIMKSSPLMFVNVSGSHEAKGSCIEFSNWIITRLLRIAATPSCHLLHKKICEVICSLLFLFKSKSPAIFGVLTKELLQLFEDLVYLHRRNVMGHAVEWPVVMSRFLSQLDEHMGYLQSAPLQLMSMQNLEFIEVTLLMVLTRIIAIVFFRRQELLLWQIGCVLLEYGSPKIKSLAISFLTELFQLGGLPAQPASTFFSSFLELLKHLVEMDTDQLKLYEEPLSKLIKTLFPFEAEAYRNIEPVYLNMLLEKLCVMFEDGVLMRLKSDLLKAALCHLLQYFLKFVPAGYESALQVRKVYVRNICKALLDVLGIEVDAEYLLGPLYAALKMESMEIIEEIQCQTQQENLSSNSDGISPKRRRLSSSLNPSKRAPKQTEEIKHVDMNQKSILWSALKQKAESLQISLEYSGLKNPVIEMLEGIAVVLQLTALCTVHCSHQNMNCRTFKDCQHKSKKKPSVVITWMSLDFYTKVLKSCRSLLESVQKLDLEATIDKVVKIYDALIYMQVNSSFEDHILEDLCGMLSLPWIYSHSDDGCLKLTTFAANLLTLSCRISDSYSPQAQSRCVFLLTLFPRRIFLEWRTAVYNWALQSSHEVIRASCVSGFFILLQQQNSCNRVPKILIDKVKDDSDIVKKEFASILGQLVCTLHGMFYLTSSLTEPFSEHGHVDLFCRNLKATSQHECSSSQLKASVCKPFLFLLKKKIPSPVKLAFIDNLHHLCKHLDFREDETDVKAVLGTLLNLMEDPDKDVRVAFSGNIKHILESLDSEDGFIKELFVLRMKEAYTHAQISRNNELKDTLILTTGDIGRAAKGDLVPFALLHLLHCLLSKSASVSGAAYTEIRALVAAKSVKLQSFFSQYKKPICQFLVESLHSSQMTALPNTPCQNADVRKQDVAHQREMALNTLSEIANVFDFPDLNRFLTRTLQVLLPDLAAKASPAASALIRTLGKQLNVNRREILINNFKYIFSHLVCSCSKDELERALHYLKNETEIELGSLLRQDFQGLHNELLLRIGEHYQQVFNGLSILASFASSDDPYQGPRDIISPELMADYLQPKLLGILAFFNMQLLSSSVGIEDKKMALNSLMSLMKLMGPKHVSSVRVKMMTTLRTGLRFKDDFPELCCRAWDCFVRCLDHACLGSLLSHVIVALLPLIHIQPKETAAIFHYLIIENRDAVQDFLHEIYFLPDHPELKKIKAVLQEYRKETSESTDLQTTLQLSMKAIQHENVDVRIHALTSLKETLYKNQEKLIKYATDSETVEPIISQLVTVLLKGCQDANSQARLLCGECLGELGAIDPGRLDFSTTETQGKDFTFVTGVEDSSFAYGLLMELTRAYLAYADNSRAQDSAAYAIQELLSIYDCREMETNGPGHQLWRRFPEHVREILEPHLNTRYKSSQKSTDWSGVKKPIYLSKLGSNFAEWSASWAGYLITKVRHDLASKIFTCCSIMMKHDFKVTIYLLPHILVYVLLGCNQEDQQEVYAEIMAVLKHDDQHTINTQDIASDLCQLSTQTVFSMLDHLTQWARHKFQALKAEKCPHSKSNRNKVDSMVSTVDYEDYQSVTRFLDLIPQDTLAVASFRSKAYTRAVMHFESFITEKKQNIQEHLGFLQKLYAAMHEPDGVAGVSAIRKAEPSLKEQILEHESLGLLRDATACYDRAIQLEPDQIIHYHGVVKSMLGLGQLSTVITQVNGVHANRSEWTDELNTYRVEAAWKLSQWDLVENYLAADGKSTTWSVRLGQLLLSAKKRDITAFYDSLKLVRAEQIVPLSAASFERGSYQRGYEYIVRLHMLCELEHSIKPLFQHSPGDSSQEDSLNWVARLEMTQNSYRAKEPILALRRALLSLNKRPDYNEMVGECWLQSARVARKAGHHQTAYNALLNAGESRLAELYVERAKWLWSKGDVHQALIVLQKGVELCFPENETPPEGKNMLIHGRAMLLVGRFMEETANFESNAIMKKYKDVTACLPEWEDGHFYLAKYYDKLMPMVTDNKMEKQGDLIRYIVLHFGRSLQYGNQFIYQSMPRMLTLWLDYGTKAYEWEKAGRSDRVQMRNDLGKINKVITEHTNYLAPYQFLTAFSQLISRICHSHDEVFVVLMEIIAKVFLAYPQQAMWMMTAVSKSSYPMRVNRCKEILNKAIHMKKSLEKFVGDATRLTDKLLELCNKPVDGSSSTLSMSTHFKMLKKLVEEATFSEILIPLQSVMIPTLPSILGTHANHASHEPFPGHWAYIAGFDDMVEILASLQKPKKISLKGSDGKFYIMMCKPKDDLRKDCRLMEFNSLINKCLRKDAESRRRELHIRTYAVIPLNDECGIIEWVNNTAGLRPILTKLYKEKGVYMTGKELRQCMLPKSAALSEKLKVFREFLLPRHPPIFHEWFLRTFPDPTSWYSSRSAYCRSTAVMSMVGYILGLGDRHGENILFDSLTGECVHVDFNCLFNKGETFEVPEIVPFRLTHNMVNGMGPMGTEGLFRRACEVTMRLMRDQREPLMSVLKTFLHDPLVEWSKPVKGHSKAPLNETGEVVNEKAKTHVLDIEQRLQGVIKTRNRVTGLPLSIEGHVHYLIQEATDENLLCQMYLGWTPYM
# How it was run: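 HCT116 exposed to compound for 24 h before 48 h with cisplatin at 2.5 μM. Lysis in RIPA buffer with protease and phosphatase inhibitors, protein measured by BCA, equal loads run on 12% SDS-PAGE and moved to PVDF. Blocked in 5% milk, anti-CHK1 mouse mAb overnight at 4 °C, HRP secondary and ECL detection, GAPDH as loading control.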
# HCT-116 [2] = experiment: Growth inhibition of human HCT116 cells at 10 uM after 24 hrs by MTT assay relative to control; type: functional; conditions: HCT-116, 24 h, read-out: GI
# How it was run: (§1)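 Monolayers seeded 24 h before treatment, then exposed to compound, with DMEM or RPMI 1640 plus 10% FBS as growth medium. MTT (5 mg mL–1 stock) incubated 2–4 h at 37 °C, formazan dissolved in DMSO, and absorbance read at 570 nm. Growth inhibition reported as % of control.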
# KB [3] = experiment: Growth inhibition of human KB cells at 5 uM after 24 hrs by MTT assay relative to control; type: functional; conditions: read-out: GI; how it was run: as §1
# HCT-116 [4] = experiment: Potentiation of cisplatin-induced morphological changes in human HCT116 cells assessed as reduction in number of adherent cells at 2.5 uM preincubated for 24 hrs followed by cisplatin addition and measured after 48 hrs by Hoechst 33258 staining based fluorescence microscopic analysis; type: functional, cell-based
# How it was run: (§2)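 HCT116 given compound for 24 h, then cisplatin (2.5 μM) for 48 h. Fixed in 4% paraformaldehyde, stained with Hoechst 33258 at 5 μg mL–1, and nuclei examined and counted under a fluorescence microscope. Blue fluorescence quantified, with t-test over three independent experiments.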
# HepG2 [5] = experiment: Growth inhibition of human HepG2 cells at 5 uM after 24 hrs by MTT assay relative to control; type: functional; conditions: HepG2, 24 h, read-out: GI; how it was run: as §1
# HCT-116 [6] = experiment: Potentiation of cisplatin-induced antiproliferative activity against human HCT116 cells assessed as cell growth inhibition at 2.5 uM preincubated for 24 hrs followed by 2.5 uM cisplatin addition and measured after 48 hrs by MTT assay (reference value: 26.98 +/-2.84%); type: functional; conditions: read-out: GI
# A549 [7] = experiment: Growth inhibition of human A549 cells at 5 uM after 24 hrs by MTT assay relative to control; type: functional; conditions: A549, 24 h, read-out: GI; how it was run: as §1
# HCT-116 [8] = experiment: Potentiation of cisplatin-induced apoptosis in human HCT116 cells assessed as late apoptotic cells at 2.5 uM preincubated for 24 hrs followed by cisplatin addition and measured after 48 hrs by Annexin V-FITC/propidium iodide staining based flow cytometry (reference value: 11.5%); type: functional
# How it was run: (§3)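 HCT116 pretreated with compound for 24 h, then cisplatin at 2.5 μM added for 48 h. Cells harvested, washed in cold PBS, pelleted, stained with annexin V-FITC and propidium iodide, and counted by flow cytometry. Three independent experiments.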
# HCT-116 [9] = experiment: Induction of apoptosis in human HCT116 cells assessed as early apoptotic cells at 2.5 uM after 24 hrs by Annexin V-FITC/propidium iodide staining based flow cytometry (reference value: 5.75%); type: functional
# HCT-116 [10] = experiment: Induction of apoptosis in human HCT116 cells assessed as necrotic cells at 2.5 uM after 24 hrs by Annexin V-FITC/propidium iodide staining based flow cytometry (reference value: […]); type: functional
# A549 [11] = experiment: Growth inhibition of human A549 cells at 10 uM after 24 hrs by MTT assay relative to control; type: functional; conditions: A549, 24 h, read-out: GI; how it was run: as §1
# HepG2 [12] = experiment: Growth inhibition of human HepG2 cells at 10 uM after 24 hrs by MTT assay relative to control; type: functional; conditions: HepG2, 24 h, read-out: GI; how it was run: as §1
# HCT-116 [13] = experiment: Potentiation of cisplatin-induced morphological changes in human HCT116 cells assessed as chromatin condensation at 2.5 uM preincubated for 24 hrs followed by cisplatin addition and measured after 48 hrs by Hoechst 33258 staining based fluorescence microscopic analysis; type: functional, cell-based; how it was run: as §2
# KB [14] = experiment: Growth inhibition of human KB cells at 10 uM after 24 hrs by MTT assay relative to control; type: functional; conditions: read-out: GI; how it was run: as §1
# HCT-116 [15] = experiment: Induction of morphological changes in human HCT116 cells assessed as chromatin condensation at 2.5 uM measured after 24 hrs by Hoechst 33258 staining based fluorescence microscopic analysis; type: functional, cell-based
# HCT-116 [16] = experiment: Induction of apoptosis in human HCT116 cells assessed as late apoptotic cells at 2.5 uM after 24 hrs by Annexin V-FITC/propidium iodide staining based flow cytometry (reference value: 7.36%); type: functional
# HCT-116 [17] = experiment: Induction of morphological changes in human HCT116 cells assessed as cell shrinkage at 2.5 uM measured after 24 hrs by Hoechst 33258 staining based fluorescence microscopic analysis; type: functional
# HCT-116 [18] = experiment: Potentiation of cisplatin-induced morphological changes in human HCT116 cells assessed as cell shrinkage at 2.5 uM preincubated for 24 hrs followed by cisplatin addition and measured after 48 hrs by Hoechst 33258 staining based fluorescence microscopic analysis; type: functional; how it was run: as §2
# HCT-116 [19] = experiment: Growth inhibition of human HCT116 cells at 5 uM after 24 hrs by MTT assay relative to control; type: functional; conditions: HCT-116, 24 h, read-out: GI; how it was run: as §1
# HCT-116 [20] = experiment: Growth inhibition of human HCT116 cells at 2.5 uM after 24 hrs by MTT assay relative to control; type: functional; conditions: HCT-116, 24 h, read-out: GI; how it was run: as §1
# MCF7 [21] = experiment: Growth inhibition of human MCF7 cells at 5 uM after 24 hrs by MTT assay relative to control; type: functional; conditions: MCF7, 24 h, read-out: GI; how it was run: as §1
# HCT-116 [22] = experiment: Induction of morphological changes in human HCT116 cells assessed as reduction in number of adherent cells at 2.5 uM measured after 24 hrs by Hoechst 33258 staining based fluorescence microscopic analysis; type: functional, cell-based
# HeLa [23] = experiment: Growth inhibition of human HeLa cells at 10 uM after 24 hrs by MTT assay relative to control; type: functional; conditions: read-out: GI; how it was run: as §1
# L02 [24] = experiment: Cytotoxicity against human LO2 cells assessed as reduction in cell growth at 2.5 uM preincubated for 24 hrs followed by cisplatin addition and measured after 48 hrs by MTT assay; type: cell-based; conditions: l02, 48 h
# HCT-116 [25] = experiment: Potentiation of cisplatin-induced apoptosis in human HCT116 cells assessed as early apoptotic cells at 2.5 uM preincubated for 24 hrs followed by cisplatin addition and measured after 48 hrs by Annexin V-FITC/propidium iodide staining based flow cytometry (reference value: 4.07%); type: functional; how it was run: as §3
# MCF7 [26] = experiment: Growth inhibition of human MCF7 cells at 10 uM after 24 hrs by MTT assay relative to control; type: functional; conditions: MCF7, 24 h, read-out: GI; how it was run: as §1
# L02 [27] = experiment: Cytotoxicity against human LO2 cells assessed as reduction in cell growth at 5 to 10 uM after 24 hrs by MTT assay; type: cell-based; conditions: l02, 24 h
# HeLa [28] = experiment: Growth inhibition of human HeLa cells at 5 uM after 24 hrs by MTT assay relative to control; type: functional; conditions: read-out: GI; how it was run: as §1
# HCT-116 [29] = experiment: Induction of apoptosis in human HCT116 cells assessed as viable cells at 2.5 uM after 24 hrs by Annexin V-FITC/propidium iodide staining based flow cytometry (reference value: 76.5%); type: functional; conditions: HCT-116, 24 h, read-out: Activity
# HCT-116 [30] = experiment: Potentiation of cisplatin-induced apoptosis in human HCT116 cells assessed as necrotic cells at 2.5 uM preincubated for 24 hrs followed by cisplatin addition and measured after 48 hrs by Annexin V-FITC/propidium iodide staining based flow cytometry (reference value: 11.3%); type: functional; how it was run: as §3
# HCT-116 [31] = experiment: Potentiation of cisplatin-induced apoptosis in human HCT116 cells assessed as viable cells at 2.5 uM preincubated for 24 hrs followed by cisplatin addition and measured after 48 hrs by Annexin V-FITC/propidium iodide staining based flow cytometry (reference value: 73.2%); type: functional; conditions: read-out: Activity; how it was run: as §3
inhibition [1],Structure (SMILES),inhibition of growth at 10 µM (HCT-116 [2]) [%],inhibition of growth at 5 µM (KB [3]) [%],Activity (HCT-116 [4]),inhibition of growth at 5 µM (HepG2 [5]) [%],inhibition of growth at 2.5 µM (HCT-116 [6]) [%],inhibition of growth at 5 µM (A549 [7]) [%],Activity (HCT-116 [8]) [%],Activity (HCT-116 [9]) [%],Activity (HCT-116 [10]) [%],inhibition of growth at 10 µM (A549 [11]) [%],inhibition of growth at 10 µM (HepG2 [12]) [%],Activity (HCT-116 [13]),inhibition of growth at 10 µM (KB [14]) [%],Activity (HCT-116 [15]),Activity (HCT-116 [16]) [%],Activity (HCT-116 [17]),Activity (HCT-116 [18]),inhibition of growth at 5 µM (HCT-116 [19]) [%],inhibition of growth at 2.5 µM (HCT-116 [20]) [%],further results
Dose-dependent effect,Cc1ccc(-c2nnc(-c3c[nH]c4ncc(-c5ccc(S(C)(=O)=O)cc5)cc4c3=O)o2)cc1,24.4,0.43,Active,6.9,54.8,6.69,17.7,10.6,10.8,11.2,8.94,Active,3.19,Active,6.26,Active,Active,20.4,7.47,inhibition of growth at 5 µM (MCF7 [21]): 6.26%; Activity (HCT-116 [22]): Active; inhibition of growth at 10 µM (HeLa [23]): 18.5%; Activity (L02 [24]): Non-Toxic; Activity (HCT-116 [25]): 20%; inhibition of growth at 10 µM (MCF7 [26]): 10.6%; Activity (L02 [27]): Non-Toxic; inhibition of growth at 5 µM (HeLa [28]): 10.4%; viability at 2.5 µM (HCT-116 [29]): 72.4%; Activity (HCT-116 [30]): 31.2%; viability at 2.5 µM (HCT-116 [31]): 31.2%
Dose-dependent effect,Cc1cccc(-c2nnc(-c3c[nH]c4ncc(-c5ccc(S(C)(=O)=O)cc5)cc4c3=O)o2)c1,25.2,3.7,Active,13.2,50.8,7.92,17.2,4.61,18.1,8.95,13.3,Active,7.5,Active,6.89,Active,Active,20.4,8.13,inhibition of growth at 5 µM (MCF7 [21]): 1.86%; Activity (HCT-116 [22]): Active; inhibition of growth at 10 µM (HeLa [23]): 2.57%; Activity (L02 [24]): Non-Toxic; Activity (HCT-116 [25]): 6.98%; inhibition of growth at 10 µM (MCF7 [26]): 7.76%; Activity (L02 [27]): Non-Toxic; inhibition of growth at 5 µM (HeLa [28]): 1.49%; viability at 2.5 µM (HCT-116 [29]): 70.4%; Activity (HCT-116 [30]): 23.4%; viability at 2.5 µM (HCT-116 [31]): 52.4%
